Measured values pooled from the literature.
Compare with care: the assays were run in different laboratories.
Target: Mitogen-activated protein kinase 4 (MAPK4, Homo sapiens, UniProt P31152)

Structure (SMILES)	read-out	method	tested at	remaining binding [%]
CCN1CCN(Cc2ccc(C(=O)Nc3ccc(C)c(Oc4ccc5c(c4)CC(=O)N5)c3)cc2C(F)(F)F)CC1	binding	competition with immobilised ligand	1 µM	100
FC(F)(F)Oc1cccc(-c2cnc3ccc(-c4ccncc4)nn23)c1	cell-free assay	competition with immobilised ligand	5 µM	100
CO[C@H]1CC[C@H](CNc2ccc(S(=O)(=O)NC(=O)c3ccc(N4CCN(CC5=C(c6ccc(Cl)cc6)CC(C)(C)CC5)CC4)cc3Oc3cnc4[nH]ccc4c3)cc2[N+](=O)[O-])CC1	cell-free assay	competition with immobilised ligand	1 µM	100
O=C(c1ccc(Nc2nccc(-c3cc4ccccc4s3)n2)cc1)N1CCC(N2CCCC2)CC1	binding	competition with immobilised ligand	1 µM	74
CN(CCCC(F)(F)F)c1nccc(-c2cnn3ncccc23)n1	binding	–	1 µM	100
CCCOc1ccc([C@H]2[C@H](C(=O)O)[C@@H](c3ccc4c(c3)OCO4)CN2CC(=O)Nc2c(CC)cccc2CC)cc1	cell-free assay	competition with immobilised ligand	1 µM	93
O=C(c1ccc(Nc2ncc(Cl)c(-c3ccc(Cl)s3)n2)cc1)N1CCC(N2CCCC2)CC1	binding	competition with immobilised ligand	1 µM	0.3
CN(C)c1nccc(-c2cnc3ncccn23)n1	binding	–	1 µM	98
CCS(=O)(=O)c1cc2cc(C[C@](O)(CC(C)(C)c3ccc(F)cc3C(N)=O)C(F)(F)F)[nH]c2cn1	cell-free assay	competition with immobilised ligand	1 µM	100
COc1ccnn2ncc(-c3ccnc(N(C)C)n3)c12	binding	–	1 µM	100
O=C(Nc1ccc(Oc2ccc(F)cc2)cc1)N1CCc2ncccc2[C@H]1c1ccc(F)cc1	cell-free assay	competition with immobilised ligand	1 µM	95
CNC(=O)[C@@H]1CC[C@@H](n2c(-c3ccc4cnccc4c3)nc3ccc(C(=O)NCc4cccc(C(N)=O)c4)cc32)C1	binding	competition with immobilised ligand	1 µM	100
N[C@@H]1CCN(c2nccc(-c3cnn4ncccc34)n2)C1	binding	–	1 µM	100
CO[C@@H](C)c1c(Nc2ccc([C@@H](N(C)C(=O)C3CCS(=O)(=O)CC3)C(F)(F)F)cc2)cnc2cc(Cl)nn12	cell-free assay	competition with immobilised ligand	1 µM	100
O=C(NCC1CCOCC1)c1n[nH]cc1NC(=O)c1c(F)cccc1F	binding	competition with immobilised ligand	1 µM	99
c1cnn2ncc(-c3ccnc(N4CCC45COC5)n3)c2c1	binding	–	1 µM	83
C[C@@H](c1ccc(-n2cnc3c(N)ncnc32)cc1)N1CCc2nn(C)c(Cc3ccccc3)c2C1=O	binding	competition with immobilised ligand	0.1 µM	87
C=CC(=O)N1CCC(C(=O)NCC(=O)N2CCN(c3nc(-c4cnc(N)nc4C(F)F)nc(N4CCOCC4)n3)CC2)CC1	binding	competition with immobilised ligand	1 µM	97
Cc1cnc(Nc2ccc(C(=O)N3CCC(N4CCCC4)CC3)cc2)nc1-c1cc2ccccc2s1	binding	competition with immobilised ligand	1 µM	39
CS(=O)(=O)N1CCCC(NC(=O)[C@H](CCC2CCCCC2)NC(=O)c2ccc(CNC(=O)c3cnc4ccccn34)cc2)C1 (stereo partly drawn)	cell-free assay	competition with immobilised ligand	0.1 µM	100
C[C@@H]1CCN(c2nccc(-c3cnn4ncccc34)n2)C1	binding	–	1 µM	100
